Columns and labels:
[1] = Selectivity index, ratio of TC50 for African green monkey Vero cells to IC50 for HSV1 strain F VR 733 infected in African green monkey Vero cells; type: toxicity; settings: read-out: Selectivity Index
Procedure, shortened: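 Calculated as TC50/IC50 in Vero cells. TC50 is the cytotoxic concentration that inhibits Vero cell growth by 50%. No SI was assigned where it could not be determined under the test conditions.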

[2] = system: Human alphaherpesvirus 1; assay: Antiviral activity against HSV1 F VR 733 infected in African green monkey Vero cells assessed as inhibition of virus-induced cytopathic effect; type: functional, organism-based; settings: Human alphaherpesvirus 1, Strain F ATCC VR 733, Vero
[3] = Cytotoxicity against African green monkey Vero cells measured after 48 hrs; type: cell-based; settings: chlorocebus sabaeus, read-out: TC50
Procedure, shortened: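 TC50 is the concentration that inhibits Vero cell growth by 50%. It is used with the antiviral IC50 to give a selectivity index (TC50/IC50).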

[4] = Cytotoxicity against MDCK cells measured after 48 hrs; type: cell-based, Canis lupus familiaris; settings: dog, read-out: TC50
Procedure, shortened: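 TC50 is the concentration that inhibits MDCK cell growth by 50%, reported as the mean of three independent determinations. It is paired with the anti-influenza A IC50 to give a selectivity index (TC50/IC50).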

[5] = system: Influenza A virus; assay: Antiviral activity against Influenza A virus A/95-359 infected in MDCK cells assessed as inhibition of virus-induced cytopathic effect; type: functional, organism-based; settings: A/95-359, MDCK
Procedure, shortened: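 MDCK cells; IC50 given as the mean of three independent determinations.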

[6] = Selectivity index, ratio of TC50 for MDCK cells to IC50 for Influenza A virus A/95-359 infected in MDCK cells; type: toxicity, cell-based; settings: dog, read-out: Selectivity Index
Procedure, shortened: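 Ratio of TC50 to IC50, both in MDCK cells. TC50 is the concentration that inhibits MDCK cell growth by 50%. Values are means of three independent determinations. No SI was assigned where it could not be determined under the test conditions.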

SMILES | selectivity ratio [1] | IC50 [2] [µM] | CC50 at 48 h [3] [µM] | CC50 at 48 h [4] [µM] | IC50 [5] [µM] | selectivity ratio [6]
CC1=C2C3=CC[C@@H]4[C@@]5(C)C[C@@H](O)[C@@H](O)[C@@](C)(CO)[C@@H]5CC[C@@]4(C)[C@]3(C)CC[C@@]23CC[C@]1(C)OO3 | 3.6 | 6.41 | 23.1 | 57.7 | > 33.3 | 
CC(=O)CCC1=C(C(C)=O)C2=CC[C@@H]3[C@@]4(C)C[C@@H](O)[C@@H](O)[C@](C)(CO)[C@@H]4CC[C@@]3(C)[C@]2(C)CC1 |  | > 33.3 | 69.3 | > 100 | > 33.3 | 
Cc1ccc2c(c1C)C1=CC[C@@H]3[C@@]4(C)C[C@@H](O)[C@H](O)[C@@](C)(CO)[C@@H]4CC[C@@]3(C)[C@]1(C)CC2 | 4.3 | 0.41 | 1.78 | 3.7 | 1.23 | 3
CC1=C2C3=CC[C@@H]4[C@@]5(C)CC[C@@H](O)[C@](C)(CO)[C@@H]5CC[C@@]4(C)[C@]3(C)CC[C@]23CC[C@@]1(C)OO3 |  | > 11.1 | 33.3 | 19.2 | > 11.1 | 
CC1=C2C3=CC[C@@H]4[C@@]5(C)CC[C@@H](O)[C@@](C)(CO)[C@@H]5CC[C@@]4(C)[C@]3(C)CC[C@@]23CC[C@]1(C)OO3 |  | > 11.1 | 57.7 | 19.2 | > 11.1 | 
Cc1ccc2c(c1C)C1=CC[C@@H]3[C@@]4(C)[C@H](O)[C@@H](O)[C@@H](O)[C@@](C)(CO)[C@@H]4CC[C@@]3(C)[C@]1(C)CC2 |  | > 0.41 | 1.78 | 2.57 | > 1.23 | 
Cc1ccc2c(c1C)C1=CC[C@@H]3[C@@]4(C)CC[C@@H](O)[C@](C)(CO)[C@@H]4CC[C@@]3(C)[C@]1(C)CC2 |  | > 1.23 | 5.34 | 19.2 | > 11.1 | 
Cc1ccc2c(c1C)C1=CC[C@@H]3[C@@]4(C)C[C@@H](O)[C@@H](O)[C@](C)(CO)[C@@H]4CC[C@@]3(C)[C@]1(C)CC2 |  | > 1.23 | 3.7 | 7.7 | > 3.7 | 
Cc1ccc2c(c1C)C1=CC[C@@H]3[C@@]4(C)[C@H](O)C[C@@H](O)[C@](C)(CO)[C@@H]4CC[C@@]3(C)[C@]1(C)CC2 |  | > 3.7 | 11.1 | 16 | > 3.7 | 
Nc1nc2c(ncn2COCCO)c(=O)[nH]1 [ACYCLOVIR] | > 244 | 0.41 | > 100 |  |  | 
CCOC(=O)C1=C[C@@H](OC(CC)CC)[C@H](NC(C)=O)[C@@H](N)C1 [OSELTAMIVIR] |  |  |  |  | 1.63 | 

Reference: ChEMBL document CHEMBL4196144, “Minor Nortriterpenoids from the Twigs and Leaves of Rhododendron latoucheae” (J Nat Prod, 2018)
